Measured values reported in ChEMBL document CHEMBL1649368, “Novel isatinyl thiosemicarbazones derivatives as potential molecule to combat HIV-TB co-infection” (Eur J Med Chem, 2011).
In brackets after ≈: the same amount, converted by molar mass.

Assays:
[1] = system: Mycobacterium tuberculosis; assay: Antimycobacterial activity against Mycobacterium tuberculosis H37Ra by agar dilution method; format: functional
Method in brief: (§1)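 Log-phase MTB was tested by agar dilution on Middlebrook 7H11 with OADC, following NCCLS guidance. MIC was the lowest concentration giving complete growth inhibition, determined in triplicate.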

[2] = system: Mycobacterium tuberculosis; assay: Antimycobacterial activity against Mycobacterium tuberculosis H37Ra assessed as inhibition of bacterial growth in dormant phase; format: functional
Method in brief: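 MTB grown in 7H9 with glycerol, OADC and Tween 80 at 37 °C with rolling to OD600 ~0.6, then washed and held in PBS 6 weeks at 37 °C. Starved cells (~1×10^7 in 1 mL PBS) were exposed to compounds in DMSO at various concentrations for 7 days with shaking. After washing, dilutions were plated on antibiotic-free 7H11 and counted after 4 weeks. MIC was complete growth inhibition, in triplicate.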

[3] = molecular target: Human immunodeficiency virus type 1 reverse transcriptase (Human immunodeficiency virus 1, UniProt Q72547); assay: Inhibition of HIV1 reverse transcriptase
Method in brief: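 The radiometric reaction used wild-type RT in 50 mM Tris-HCl pH 7.8 with DTT, glutathione, EDTA, KCl, MgCl2, BSA, Triton X-100, poly(rC)·oligo(dG) template/primer and [3H]dGTP. It ran 15 min at 37 °C, was stopped with carrier DNA, pyrophosphate and TCA, and held on ice 30 min.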

[4] = system: Mycobacterium tuberculosis; assay: Antimycobacterial activity against Mycobacterium tuberculosis H37Ra assessed as inhibition of bacterial growth in log phase by agar dilution method; format: functional; method in brief: as §1
[5] = molecular target: T1, Isocitrate lyase (Mycobacterium tuberculosis) (UniProt P9WKK7); assay: Inhibition of Mycobacterium tuberculosis isocitrate lyase […]
T1 sequence (whole entry): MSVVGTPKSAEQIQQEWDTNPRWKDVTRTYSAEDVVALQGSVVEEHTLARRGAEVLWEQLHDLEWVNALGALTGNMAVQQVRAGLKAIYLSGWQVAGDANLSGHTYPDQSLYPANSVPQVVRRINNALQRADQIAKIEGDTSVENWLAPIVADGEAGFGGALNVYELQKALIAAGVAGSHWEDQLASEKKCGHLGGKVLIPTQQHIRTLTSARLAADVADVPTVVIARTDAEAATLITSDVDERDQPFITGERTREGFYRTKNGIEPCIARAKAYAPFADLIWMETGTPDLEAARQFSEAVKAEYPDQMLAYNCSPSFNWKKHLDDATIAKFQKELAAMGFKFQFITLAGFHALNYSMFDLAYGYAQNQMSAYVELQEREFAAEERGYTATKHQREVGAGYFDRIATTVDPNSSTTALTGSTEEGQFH
Method in brief: (§2)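 Isocitrate lyase activity was measured at 37 °C as glyoxylate-phenylhydrazone formation from isocitrate with phenylhydrazine, MgCl2 and 2-mercaptoethanol in potassium phosphate buffer. After 10 min the mixture was diluted and absorbance read at 324 nm. Test compounds were added from a 10 mM solution; the 3-nitropropionic acid reference came from a 100 mM solution. % inhibition = (control − test)/control × 100.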

[6] = system: Human immunodeficiency virus 1; assay: Antiviral activity against HIV1 3B infected in human MT4 cells assessed as protection against virus-induced cytopathogenicity after 5 days by microtiter plate analysis; format: functional, organism-based; conditions: Human immunodeficiency virus 1, 3B, MT4, 120 h
Method in brief: (§3)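 MT-4 cells were grown in RPMI-1640 DM with 10% heat-inactivated calf serum and gentamicin. HIV-1 IIIB (100 CCID50) or mock infection was run in parallel with compounds in triplicate, at 37 °C and 5% CO2 for 5 days. Viability was read by MTT spectrophotometry. EC50 was the 50% reduction in virus cytopathic effect; CC50 was the 50% loss of mock-infected cell viability.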

[7] = Cytotoxicity against human MT4 cells after 5 days by spectrophotometry; format: cell-based; method in brief: as §3
[8] = molecular target: T1, Isocitrate lyase (Mycobacterium tuberculosis); assay: Inhibition of Mycobacterium tuberculosis isocitrate lyase at 100 mM; method in brief: as §2

For `CONC(=S)N/N=C1\C(=O)N(CN2CCN(c3ccc(Cl)cc3)CC2)c2ccc(Cl)cc21`, the MIC [1] was 6.34 µM (≈ 3.13 µg/mL), the MIC [2] was 27.3 µM (≈ 13.5 µg/mL) and the IC50 [3] was 0.25 µM. It also gave an MIC [4] of 6.82 µM (≈ 3.37 µg/mL), an inhibition [5] of 6.38% and an EC50 [6] of 2.43 µM. The CC50 at 120 h [7] was 229 µM.

For `O=C(O)CC[N+](=O)[O-]`, the inhibition [8] was 66%.

`CONC(=S)N/N=C1\C(=O)N(CN2CCN(c3ccc(Cl)cc3)CC2)c2ccc(F)cc21` gave an MIC [1] of 3.27 µM (≈ 1.56 µg/mL), an MIC [2] of 42.1 µM (≈ 20.1 µg/mL) and an IC50 [3] of 16.7 µM. The MIC [4] was 0.67 µM (≈ 0.32 µg/mL), the inhibition [5] was 28.4% and the EC50 [6] was 3.77 µM. The CC50 at 120 h [7] was 347 µM.

`CONC(=S)N/N=C1\C(=O)N(CN2CCOCC2)c2ccc(F)cc21` gave an MIC [1] of 4.25 µM (≈ 1.56 µg/mL), an MIC [2] of 13.5 µM (≈ 4.95 µg/mL) and an MIC [4] of 3.37 µM (≈ 1.24 µg/mL). For the same compound, the inhibition [5] was 15.9%, the EC50 [6] was 28.9 µM and the CC50 at 120 h [7] was 274 µM.

In the case of `CCn1cc(C(=O)O)c(=O)c2cc(F)c(N3CCN(CN4C(=O)/C(=N\NC(=S)NO)c5cc(C)ccc54)C(C)C3)c(F)c21` (stereo unspecified), the MIC [1] is reported as 0.65 µM (≈ 0.399 µg/mL), the MIC [2] is reported as 34.6 µM (≈ 21.2 µg/mL) and the MIC [4] is reported as 0.64 µM (≈ 0.393 µg/mL). It also gave an EC50 [6] of 11.7 µM and a CC50 at 120 h [7] of 244 µM.

`CCN(CC)CN1C(=O)/C(=N\NC(=S)NOC)c2cc(C)ccc21` gave an MIC [1] of 8.96 µM (≈ 3.13 µg/mL), an inhibition [5] of 18.9% and an EC50 [6] of 53.3 µM. The CC50 at 120 h [7] was 573 µM.

Work on `O=C1/C(=N\NC(=S)NO)c2cc(F)ccc2N1CN1CCN(c2ccc(Cl)cc2)CC1` yielded an MIC [1] of 3.37 µM (≈ 1.56 µg/mL), an inhibition [5] of 18.5% and an EC50 [6] of 6.85 µM. The CC50 at 120 h [7] was 194 µM.

Compound `CONC(=S)N/N=C1\C(=O)N(CN2CCN(c3ccc(OC)cc3)CC2)c2ccc(C)cc21` has an MIC [1] of 6.68 µM (≈ 3.13 µg/mL), an MIC [2] of 9.74 µM (≈ 4.56 µg/mL) and an MIC [4] of 0.16 µM (≈ 0.075 µg/mL). For the same compound, the inhibition [5] was 23.3%, the EC50 [6] was 9.82 µM and the CC50 at 120 h [7] was 324 µM.

Compound `CONC(=S)N/N=C1\C(=O)N(CN2CCN(c3cc4c(cc3F)c(=O)c(C(=O)O)cn4C3CC3)CC2)c2ccc(C)cc21` has an MIC [1] of 0.66 µM (≈ 0.401 µg/mL), an inhibition [5] of 63.4% and an EC50 [6] of 9.22 µM. It also gave a CC50 at 120 h [7] of 232 µM.

For `CONC(=S)N/N=C1\C(=O)N(CN2CCN(c3ccc(Cl)cc3)CC2)c2ccc(C)cc21`, the MIC [1] was 3.3 µM (≈ 1.56 µg/mL), the MIC [2] was 20.4 µM (≈ 9.64 µg/mL) and the IC50 [3] was 11.5 µM. For the same compound, the MIC [4] was 0.65 µM (≈ 0.307 µg/mL), the inhibition [5] was 9.49% and the EC50 [6] was 1.69 µM. The CC50 at 120 h [7] was 300 µM.

For `Cc1ccc2c(c1)/C(=N/NC(=S)NO)C(=O)N2CN1CCN(c2ccc(Cl)cc2)CC1`, the MIC [1] was 6.82 µM (≈ 3.13 µg/mL), the IC50 [3] was 23.4 µM and the inhibition [5] was 11%. It also gave an EC50 [6] of 6.1 µM and a CC50 at 120 h [7] of 335 µM.

For `CONC(=S)N/N=C1\C(=O)N(CN2CCN(c3c(F)cc4c(=O)c(C(=O)O)cn(C5CC5)c4c3OC)CC2C)c2ccc(C)cc21` (stereo unspecified), the MIC [1] was 0.31 µM (≈ 0.202 µg/mL), the MIC [2] was 17.8 µM (≈ 11.6 µg/mL) and the MIC [4] was 0.31 µM (≈ 0.202 µg/mL). For the same compound, the EC50 [6] was 1.86 µM and the CC50 at 120 h [7] was 154 µM.
